Experimental data reported in ChEMBL document CHEMBL1926607 (J Med Chem, 2011).

Key:
[1] = molecular target: D(2) dopamine receptor (Rattus norvegicus, UniProt P61169); test: Displacement of [3H]spiperone from dopamine D2 receptor in Sprague-Dawley albinus rat striatal membranes after 15 mins; format: cell membranes, Membrane
[2] = molecular target: T1, 5-hydroxytryptamine receptor 3A (Rattus norvegicus, UniProt P35563); test: Displacement of [3H]-LY278584 from 5HT3 receptor in Sprague-Dawley albinus rat cerebral cortex membranes after 30 mins; format: cell membranes, Membrane
T1 sequence (P35563 whole entry): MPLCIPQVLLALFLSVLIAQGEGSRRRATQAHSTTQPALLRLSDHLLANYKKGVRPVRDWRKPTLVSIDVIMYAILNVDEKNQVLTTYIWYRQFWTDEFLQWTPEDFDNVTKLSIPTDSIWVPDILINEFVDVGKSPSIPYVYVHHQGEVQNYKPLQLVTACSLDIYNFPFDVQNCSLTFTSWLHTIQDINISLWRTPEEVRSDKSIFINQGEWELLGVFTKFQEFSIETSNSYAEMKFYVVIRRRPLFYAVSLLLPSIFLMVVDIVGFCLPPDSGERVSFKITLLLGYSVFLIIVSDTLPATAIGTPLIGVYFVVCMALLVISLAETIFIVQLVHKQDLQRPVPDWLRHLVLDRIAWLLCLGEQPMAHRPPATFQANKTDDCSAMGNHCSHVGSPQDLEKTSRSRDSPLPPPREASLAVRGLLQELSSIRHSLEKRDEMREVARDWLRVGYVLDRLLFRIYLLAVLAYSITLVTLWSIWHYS

[3] = Neuroprotective activity in Wistar rat hippocampi primary neuronal cells assessed as protection against serum-deprivation induced cell death at 10 uM after 24 hrs by MTT assay; format: functional, Hippocampus, Primary neuron
Outline: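 Mixed neuron-glia cultures from E18 Wistar rat hippocampi (Neurobasal plus 10% FCS), used at 11 days in vitro. Medium replaced by saline to withdraw serum; cells held 24 h with compound. Cell survival measured by MTT reduction, expressed as % protection.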

[4] = Neuroprotective activity in Wistar rat hippocampi primary neuronal cells assessed as protection against oxygen-glucose deprivation induced cell death at 10 uM after 18 hrs by MTT assay; format: functional, Hippocampus, Primary neuron
[5] = molecular target: 5-hydroxytryptamine receptor 2A (Rattus norvegicus, UniProt P14842); test: Displacement of [3H]ketanserin from 5HT2A receptor in Sprague-Dawley albinus rat frontal cortex membranes after 15 mins; format: cell membranes, Membrane
Chain of 5-hydroxytryptamine receptor 2A (P14842 whole entry): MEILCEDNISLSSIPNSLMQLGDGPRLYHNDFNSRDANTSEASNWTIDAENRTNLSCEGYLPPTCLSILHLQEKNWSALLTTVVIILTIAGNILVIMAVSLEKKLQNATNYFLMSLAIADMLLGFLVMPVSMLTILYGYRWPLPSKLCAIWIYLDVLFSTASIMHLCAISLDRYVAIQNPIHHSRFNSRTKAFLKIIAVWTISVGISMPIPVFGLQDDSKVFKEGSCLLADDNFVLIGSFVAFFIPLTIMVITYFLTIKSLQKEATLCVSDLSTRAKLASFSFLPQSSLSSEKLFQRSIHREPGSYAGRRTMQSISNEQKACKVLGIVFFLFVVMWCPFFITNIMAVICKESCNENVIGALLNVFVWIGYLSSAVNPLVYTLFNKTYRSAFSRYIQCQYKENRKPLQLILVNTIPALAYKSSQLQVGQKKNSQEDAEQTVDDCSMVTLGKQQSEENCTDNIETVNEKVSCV
Outline: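 Rat frontal cortex membranes (male Sprague–Dawley, 180–200 g). Nonspecific binding was set with 1 μM cinanserin.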

[6] = molecular target: 5-hydroxytryptamine receptor 7 (Rattus norvegicus, UniProt P32305); test: Displacement of [3H]-5-CT from 5HT7 receptor in Sprague-Dawley albinus rat hyphalamic membranes after 120 mins; format: cell membranes, Membrane
Chain of 5-hydroxytryptamine receptor 7 (P32305 whole entry): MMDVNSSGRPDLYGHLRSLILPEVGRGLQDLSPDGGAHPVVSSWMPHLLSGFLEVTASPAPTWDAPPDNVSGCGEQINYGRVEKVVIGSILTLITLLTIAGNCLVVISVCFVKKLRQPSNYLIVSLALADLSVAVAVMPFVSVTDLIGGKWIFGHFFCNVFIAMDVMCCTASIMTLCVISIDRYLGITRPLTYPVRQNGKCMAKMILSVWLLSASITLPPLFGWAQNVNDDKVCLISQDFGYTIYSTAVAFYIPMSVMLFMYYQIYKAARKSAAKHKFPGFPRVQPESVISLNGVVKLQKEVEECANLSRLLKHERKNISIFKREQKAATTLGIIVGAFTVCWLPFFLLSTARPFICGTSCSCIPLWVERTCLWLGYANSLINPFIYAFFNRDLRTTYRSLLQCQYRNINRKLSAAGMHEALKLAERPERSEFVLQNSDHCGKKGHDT

Chain of D(2) dopamine receptor (P61169 whole entry): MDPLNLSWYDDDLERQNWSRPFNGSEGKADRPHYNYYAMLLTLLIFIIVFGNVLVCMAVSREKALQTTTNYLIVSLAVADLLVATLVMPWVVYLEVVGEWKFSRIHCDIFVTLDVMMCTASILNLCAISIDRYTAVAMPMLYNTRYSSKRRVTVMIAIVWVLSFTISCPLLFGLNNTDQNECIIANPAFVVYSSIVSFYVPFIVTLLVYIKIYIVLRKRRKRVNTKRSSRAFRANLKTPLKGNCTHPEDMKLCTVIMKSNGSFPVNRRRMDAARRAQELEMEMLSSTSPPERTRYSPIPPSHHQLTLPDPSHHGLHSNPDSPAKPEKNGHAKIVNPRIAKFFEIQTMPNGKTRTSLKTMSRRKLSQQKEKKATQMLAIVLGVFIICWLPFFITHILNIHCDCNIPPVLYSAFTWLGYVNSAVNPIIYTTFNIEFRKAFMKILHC

## Cl.O=C1C2CCCN2C(=O)CN1CCCCNCC1CCc2ccccc2O1 (stereo unspecified)
[1]
  Ki: > 1000 nM
[2]
  Ki: > 1000 nM
[3]
  Activity: 13%
[4]
  Activity: 66%
[5]
  Ki: > 1000 nM
[6]
  Ki: 418 nM
